In ChEMBL document CHEMBL1122898, “Antiulcer agents. 1. Gastric antisecretory and cytoprotective properties of substituted imidazo[1,2-a]pyridines” (1985) one finds inhibition in vivo and ED50 data, which are given here for 15 compounds.

Common to all, as to assay type: functional
The test system of assay [1] is Canis familiaris. The assay can be described thus: Inhibition of histamine stimulated gastric acid secretion in adult mongrel dogs at dose 2 mg/kg given intravenously. As to conditions: Canis lupus familiaris, Stomach, route intravenous. The essentials: (§1)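 Dogs with Heidenhain pouches, 12–18 kg, fasted 18 h. Compound given iv in 3 mL or by gavage in 5 mL of 0.4% methylcellulose/saline, 1 h after infusion start. 30-min collections titrated. Summed 3-h AO against the same dog's control AO gives % inhibition. Usually one dog per compound.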

For assay [2], the system named is Canis familiaris. As to the kind of experiment: Inhibition of histamine stimulated gastric acid secretion in adult mongrel dogs at dose 8 mg/kg given orally. As to conditions: Canis lupus familiaris, Stomach, route oral. The essentials: as §1
For assay [3], the system named is Rattus norvegicus. As to the kind of experiment: Gastric antisecretory activity in the pylorus-ligated rat and the reduction in acid output was measured after 4 hr by intraperitoneal (ip) administration of 40 mg/kg dose. The essentials:
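Male Charles River CD rats, 150–200 g, fasted 24 h. Pylorus ligated under Brevital anesthesia. 40 mg/kg given ip in 2.5% Tween 80 at ligation. Stomach contents collected at 4 h and titrated with 0.1 N NaOH to pH 7.0. % inhibition from mean AO, 6 treated vs 8 control rats. Student's t test.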

The test system of assay [4] is Canis familiaris. The assay can be described thus: Inhibition of histamine stimulated gastric acid secretion in mongrel dogs following 4 mg/kg p.o. administration. The note with it: Canis lupus familiaris, Stomach, route oral. In a few lines:
as §1

The species named for assay [5] is Rattus norvegicus. The assay can be described thus: Oral gastric cytoprotective activity in the rat against ethanol-induced lesions. The note with it: Stomach. The essentials: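 Rats fasted and water-deprived for 20 h. Compound given orally, 1–30 mg/kg in 0.4% methylcellulose/saline, 30 min before 1 mL absolute ethanol po. Killed 1 h after ethanol. Linear hemorrhagic lesion lengths totalled per stomach, expressed as group mean. ED50 by linear regression.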

In assay [6] the test system is Canis familiaris. As to the kind of experiment: Inhibition of histamine stimulated gastric acid secretion in adult mongrel dogs at dose 5 mg/kg given intravenously. As to conditions: Canis lupus familiaris, Stomach, route intravenous. In a few lines:
as §1

What is called inhibition in vivo is the percentage by which the read-out fell short of the control. Lower therefore signals little suppression. By ED50 is commonly meant the midpoint of the dose-response relation.

With `COc1ccc(COc2cccn3c(CC#N)c(C)nc23)cc1`, testing at 2 mg/kg with Canis familiaris [1] gave an inhibition in vivo of 43%. In the assay with Canis familiaris [2], this compound registered an inhibition in vivo at 8 mg/kg of 7%. In the assay on Rattus norvegicus [3], this compound had an inhibition in vivo at 40 mg/kg of 25%. Further, 4 mg/kg produced 13% inhibition in vivo in the assay on Canis familiaris [4].
With `Cc1nc2c(COc3ccccc3)cccn2c1C`, in the assay on Canis familiaris [1], at 2 mg/kg the inhibition in vivo was 44%. This compound also yielded an inhibition in vivo at 8 mg/kg in the assay on Canis familiaris [2] of 21%. The compound also came in with an inhibition in vivo at 40 mg/kg with Rattus norvegicus [3] of 48%. Moreover, the ED50 in the assay listed under Rattus norvegicus [5] was 6 mg/kg.
As for `Cc1nc2c(OCc3ccccc3)cccn2c1CC(N)=O`, at 5 mg/kg the inhibition in vivo in the assay with Canis familiaris [6] was 46%. This compound also displayed an inhibition in vivo at 40 mg/kg in the assay with Rattus norvegicus [3] of 28%. In the assay listed under Rattus norvegicus [5], this compound yielded a median effective dose (ED50) of 27 mg/kg. Also, the inhibition in vivo at 4 mg/kg in the assay on Canis familiaris [4] was 0%.
For the compound `Cc1cc(C)c(COc2cccn3c(CC#N)c(C)nc23)c(C)c1`, in the assay with Canis familiaris [1], the inhibition in vivo at 2 mg/kg came to 22%. The compound also returned an inhibition in vivo at 5 mg/kg in the assay on Canis familiaris [6] of 86%. In the assay with Canis familiaris [2], this compound had an inhibition in vivo at 8 mg/kg of 40%. Testing at 40 mg/kg in the assay on Rattus norvegicus [3] gave an inhibition in vivo of 49%. The inhibition in vivo at 4 mg/kg in the assay with Canis familiaris [4] turned out to be 0%.
For `Cc1nc2c(N(C)Cc3ccccc3)cccn2c1CC#N`, the inhibition in vivo at 2 mg/kg in the assay on Canis familiaris [1] came to 46%. Moreover, 40 mg/kg produced 94% inhibition in vivo with Rattus norvegicus [3]. The compound further had an inhibition in vivo at 4 mg/kg with Canis familiaris [4] of 23%.
Turning to `CC(C)c1nc2c(OCc3ccccc3)cccn2c1CC#N`, the inhibition in vivo at 5 mg/kg in the assay with Canis familiaris [6] stood at 96%. Also, testing at 8 mg/kg in the assay with Canis familiaris [2] gave an inhibition in vivo of 39%. The same compound came in with an inhibition in vivo at 40 mg/kg in the assay with Rattus norvegicus [3] of 72%. In the assay filed under Rattus norvegicus [5], this compound had an ED50 of 5 mg/kg. Testing at 4 mg/kg with Canis familiaris [4] gave an inhibition in vivo of 36%.
`Cc1nc2c(OCc3ccc(C#N)cc3)cccn2c1CC#N` displayed an inhibition in vivo at 5 mg/kg in the assay on Canis familiaris [6] of 71%. In the assay on Canis familiaris [2], the inhibition in vivo at 8 mg/kg was found to be 33%. For the same compound, the inhibition in vivo at 40 mg/kg in the assay on Rattus norvegicus [3] came out at 69%. For the same compound, the ED50 in the assay listed under Rattus norvegicus [5] is 8 mg/kg. For the same compound, at 4 mg/kg the inhibition in vivo with Canis familiaris [4] was 0%.
For `CCc1nc2c(OCc3ccccc3)cccn2c1C`, the inhibition in vivo at 2 mg/kg in the assay with Canis familiaris [1] was 78%. In the assay on Canis familiaris [2], this compound gave an inhibition in vivo at 8 mg/kg of 27%. Besides, the inhibition in vivo at 40 mg/kg with Rattus norvegicus [3] was 79%. In addition, the ED50 in the assay filed under Rattus norvegicus [5] stood at 9.8 mg/kg.
Turning to `Cc1nc2c(OCc3ccccc3F)cccn2c1CC#N`, in the assay with Canis familiaris [6], at 5 mg/kg the inhibition in vivo was 97%. Testing at 8 mg/kg in the assay with Canis familiaris [2] gave an inhibition in vivo of 65%. The compound also returned an inhibition in vivo at 40 mg/kg with Rattus norvegicus [3] of 96%. In addition, the ED50 in the assay filed under Rattus norvegicus [5] came to 6 mg/kg. In addition, in the assay on Canis familiaris [4], the inhibition in vivo at 4 mg/kg came out at 34%.
In the case of `CC(=O)OCc1c(C)nc2c(OCc3ccccc3)cccn12`, the inhibition in vivo at 2 mg/kg in the assay on Canis familiaris [1] was found to be 54%. The inhibition in vivo at 5 mg/kg in the assay with Canis familiaris [6] is 87%. 8 mg/kg produced 24% inhibition in vivo with Canis familiaris [2]. In the assay on Rattus norvegicus [3], this compound came in with an inhibition in vivo at 40 mg/kg of 88%. In the assay listed under Rattus norvegicus [5], this compound showed an ED50 of 5.5 mg/kg.
In turn, `Cc1nc2c(OCc3ccccc3)cccn2c1COC(=O)C(C)(C)C` showed an inhibition in vivo at 2 mg/kg with Canis familiaris [1] of 43%. Besides, in the assay with Canis familiaris [2], testing at 8 mg/kg gave an inhibition in vivo of 12%. For the same compound, in the assay on Rattus norvegicus [3], 40 mg/kg produced 48% inhibition in vivo. The compound further came in with an ED50 in the assay listed under Rattus norvegicus [5] of 8 mg/kg.
The compound `Cc1cn2cccc(OCc3ccccc3)c2n1` yielded an inhibition in vivo at 2 mg/kg in the assay on Canis familiaris [1] of 61%. Moreover, the inhibition in vivo at 5 mg/kg with Canis familiaris [6] is 70%. In addition, the inhibition in vivo at 8 mg/kg with Canis familiaris [2] worked out at 0%. Moreover, testing at 40 mg/kg in the assay with Rattus norvegicus [3] gave an inhibition in vivo of 62%. This compound also gave an ED50 in the assay listed under Rattus norvegicus [5] of 4 mg/kg.
For `Cc1nc2c(OCc3ccccc3)cccn2c1C(C)C#N` (stereo unspecified), in the assay with Canis familiaris [1], the inhibition in vivo at 2 mg/kg was 4%. The same compound came in with an inhibition in vivo at 8 mg/kg with Canis familiaris [2] of 1%. Moreover, in the assay on Rattus norvegicus [3], the inhibition in vivo at 40 mg/kg was found to be 74%. Besides, in the assay filed under Rattus norvegicus [5], it took a dose of 2.9 mg/kg to reach the 50% effect level (ED50).
For the compound `Cc1nc2c(OCc3ccc(F)cc3)cccn2c1CC#N`, the inhibition in vivo at 5 mg/kg in the assay with Canis familiaris [6] is 95%. The inhibition in vivo at 8 mg/kg in the assay with Canis familiaris [2] was 87%. In the assay with Rattus norvegicus [3], this compound showed an inhibition in vivo at 40 mg/kg of 99%. In the assay listed under Rattus norvegicus [5], this compound came in with an ED50 of 5 mg/kg. This compound returned an inhibition in vivo at 4 mg/kg in the assay with Canis familiaris [4] of 35%.
In turn, `Cc1nc2c(OCc3ccc(C(C)(C)C)cc3)cccn2c1CC#N` registered an inhibition in vivo at 5 mg/kg in the assay with Canis familiaris [6] of 52%. Besides, the inhibition in vivo at 8 mg/kg with Canis familiaris [2] worked out at 47%. This compound gave an inhibition in vivo at 40 mg/kg in the assay on Rattus norvegicus [3] of 47%. In the assay with Canis familiaris [4], this compound yielded an inhibition in vivo at 4 mg/kg of 37%.
